Results published in article PMC6153967 (CNS Drugs, 2018).
Values joined by “and” are separate entries in the source; they are usually repeats but may differ in a detail not shown here. Equal entries are not always repeated. Where two headings read alike, the source gives them in different places.

Tests used:
[1] = molecular target: Recombinant human Aβ42 peptide (Homo sapiens, UniProt P05067); assay: IMS–MS anti-Aβ42 oligomer activity; type: biochemical; conditions: for Inhibition of Aβ42 oligomer formation (in words): 1000:1, 24 h in vitro
Chain of Recombinant human Aβ42 peptide (P05067 672-713): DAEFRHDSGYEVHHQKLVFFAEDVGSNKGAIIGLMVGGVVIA
Outline: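 Recombinant human Aβ42 was reconstituted in LC–MS-grade water as a 5 mg/ml stock and diluted to 22 pmol/µl final. Test compound in water was diluted to […] and 22,000 pmol/µl solutions for 100- and 1000-fold molar excess. Mixtures were incubated at room temperature for 0, 4 and 24 h. Samples were analysed by direct infusion on a traveling-wave IMS Q-TOF: positive sensitivity mode, m/z 500–4000, with drift times used to resolve monomer and oligomers.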

[2] = both phase III trials, subjects receiving active drug; cited from earlier work
[3] = cited from earlier work
[4] = tramiprosate phase III NA trial; cited from earlier work
[5] = type: in vivo, human; conditions: tramiprosate 150 mg BID, week 78
Outline: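 Retrospective lumbar CSF from six patients with AD in the phase III trial, sampled at week 78 of dosing. The metabolite was quantified by a validated LC–MS/MS method in a separate bioanalytical laboratory.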

[6] = ref Alzheon, data on file, cited from earlier work
[7] = Oral and intravenous pharmacokinetics in Sprague Dawley rats; type: in vivo; conditions: male, rat, plasma, 10 mg/kg; for Vd: intravenous 10 mg/kg
Outline: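 Fasted male Sprague Dawley rats, n = 3 per group, received test compound in saline orally by gavage (30 mg/kg) or as an IV bolus (10 mg/kg). Serial blood was drawn at 0.25, 0.5, 1, 2, 4, 8 and 24 h into K2EDTA and centrifuged to plasma. Plasma was stored at –80 °C and assayed by LC–MS/MS. Parameters were calculated from mean concentration–time curves.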

[8] = Brain penetration after single oral dose in Sprague Dawley rats; type: in vivo, male Sprague Dawley rats; conditions: oral 30 mg/kg
Outline: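 Fasted male Sprague Dawley rats received test compound in saline by oral gavage at 30 mg/kg. Terminal plasma, CSF and brain were taken at 1, 2, 6 and 24 h, three rats per time point. Brains were perfused to remove blood before processing. All matrices were assayed by LC–MS/MS. AUC ratios were derived from mean concentration–time curves.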

[9] = type: in vivo, human; conditions: drug-naïve
Outline: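 CSF came from 64 untreated patients with cognitive deficits (MMSE 15–30). Sampling: lumbar puncture at L3–L5, supine, atraumatic needle, 8–11 a.m. Spun 5 min at 2000 rpm at room temperature, aliquoted into polypropylene, stored at –80 °C. Samples were derivatized with EDC/TFEA for 30 min at room temperature and centrifuged. The supernatant went to LC–MS/MS. Identity was set by retention time and two transition ions against reference standard. LOQ 0.1 ng/ml; range 0.1–1000 ng/ml.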

For NCCCS(=O)(=O)O [Tramiprosate, reference compound], which “Inhibition of Aβ42 oligomer formation (in words)” value [1] is on record?
Its value is “complete inhibition”.

And the “Cases of ARIA-E in brain MRI safety analyses” value [2]?
Its value is “no cases”.

And the Steady-state brain penetration [3]?
The Steady-state brain penetration was “approximately 40%”.

What about the “Estimated mean concentration in the brain” value [4] of the same compound?
The value was ~ 130 nM.

With O=C(O)CCS(=O)(=O)O [3-SPA, 3-sulfopropanoic acid] as the compound, how does the “Inhibition of Aβ42 oligomer formation (in words)” value [1] read?
The value was “Near complete prevention of formation of Aβ42 oligomers except for pentamers”.

What about the “Aβ42 oligomer species not inhibited” value ([1]; 1000:1, after 4 h incubation) of the same compound?
The value was “dimers, trimers, and pentamers”.

And the “Aβ42 oligomer species not inhibited” value ([1]; 1000:1, after 24 h incubation)?
The value was “pentamers”.

What about the concentration at 78 week ([5]; human, CSF, oral, 150 mg BID, Minimum–maximum 3-SPA concentration in CSF) of the same compound?
The concentration at 78 week was 112 to 232 nM.

What about the “Median 3-SPA concentration in CSF” value [5] of the same compound?
Its value is 19.8 ng/ml and 128.6 nM.

What about the “Sustained 3-SPA levels (plasma AUC)” value ([6]; at 2000 mg/kg ALZ-801 NOAEL, 28-day rat study) of the same compound?
The value was 180 millimolar (AUC in h × nM).

What about the clearance [7] of the same compound?
The clearance was 45 mL/min/kg.

And the Vd ([7]; Vss)?
Its Vd is 12.9 L/kg.

What about the Vd ([7]; Vz) of the same compound?
The Vd was 43.6 L/kg.

And the “Brain/plasma AUC ratio (brain penetration)” value [8]?
Its value is 25.3%.

And the “Concentration of 3-SPA in CSF, median” value ([9]; all patients)?
Its value is 1.7 ng/ml and 10.8 nM.

What about the “Concentration of 3-SPA in CSF, median” value ([9]; female) of the same compound?
The value was 1.6 ng/ml and 10.4 nM.

And the “Concentration of 3-SPA in CSF, minimum–maximum” value ([9]; female)?
The value was 0.6–4.3 ng/ml and 4.2–27.7 nM.

And the “Concentration of 3-SPA in CSF, mean ± SD” value ([9]; female (N 37))?
Its value is 1.7 ± 0.7 ng/ml and 11.2 ± 4.4 nM.

What about the “Concentration of 3-SPA in CSF, median” value ([9]; male) of the same compound?
Its value is 1.7 ng/ml and 11.1 nM.

What about the “Concentration of 3-SPA in CSF, minimum–maximum” value ([9]; male) of the same compound?
The value was 0.8–3.8 ng/ml and 5.5–24.7 nM.

And the “Concentration of 3-SPA in CSF, mean ± SD” value ([9]; male (N 27))?
Its value is 1.9 ± 0.6 ng/ml and 12.5 ± 4.1 nM.

With CC(C)[C@H](N)C(=O)NCCCS(=O)(=O)O [ALZ-801] as the compound, how does the NOAEL ([6]; 1-month (28-day) rat study) read?
Its NOAEL is 2000 mg/kg.

And the NOAEL ([6]; 6-month rat study)?
Its NOAEL is 1500 mg/kg.

What about the “Improvement in brain penetration” value ([3]; PK/PD projections using 14C tramiprosate) of the same compound?
Its value is ~ 30%.
